The nature of series [1]: Cytotoxicity against human CEM cells. The series is classed as cell-based. As to conditions: CEM cells (CCRF-CEM), read-out: TC50 (the source's name).
The target in series [2] is T1, Peptidyl-prolyl cis-trans isomerase A (Homo sapiens, UniProt P62937). In words: Binding affinity to human cyclophilin A by intrinsic tryptophan fluorescence titration assay. Conditions: read-out: Kd. In a few lines:
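CypA intrinsic tryptophan fluorescence titration in 20 mM Tris–HCl, 100 mM NaCl, pH 7.4, at 25 °C, with compounds from 10 mM DMSO stocks. Excitation was 280 nm and emission was read at 340 nm. Kd was obtained by fitting intensity against final compound concentration to F₀/F = 1 + Ka·C.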

For series [3], the system named is Simian immunodeficiency virus. The experiment in a line: Antiviral activity against SIV in human CEM cells assessed as inhibition of virus-induced cytopathogenicity. The series is classed as functional, organism-based, CCRF-CEM. The gist of the method:
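SIV syncytium assay in CEM174 cells (2 × 10⁵ cells/ml) infected with 100 TCID₅₀ SIV per well alongside serial compound dilutions. Cultures were kept 5 days at 37 °C in humidified 5% CO₂, then giant-cell formation was scored microscopically. EC₅₀ is the concentration protecting cells from SIV cytopathogenicity by 50%.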
Background: Damage to the host cells serves as the signal in cytopathic effect assays.

Series [4] addresses Protease (Human immunodeficiency virus 1) (UniProt Q9YQ12). In words: Inhibition of HIV1 protease assessed as decrease in UV absorbance. Conditions: concentration not given here. In a few lines: (§1)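 HIV-1 protease was preincubated with inhibitor (DMSO) for 20 min at room temperature in 0.1 M MES, 0.2 M NaCl, 5 mM EDTA, pH 5.5. The reaction was started with substrate Lys-Ala-Arg-Val-Leu-Phe(NO₂)-Glu-Ala-Met, and hydrolysis was followed as the A280 decrease over 40 min. Inhibition ratio was taken from Ai/A₀, with and without inhibitor.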

Series [5] concerns the target Human immunodeficiency virus type 1 integrase (Human immunodeficiency virus 1) (UniProt Q7ZJM1). In words: Inhibition of HIV1 integrase at 20 uM. Details: scale not given: the % may be the effect or the level left. The gist of the method:
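Recombinant HIV-1 integrase (E. coli) was preincubated with compound for 30 min. It was then incubated for 30 min at 37 °C on plate-immobilized donor duplex in Tris–HCl pH 7.8, 25 mM NaCl, 7.5 mM MgCl₂, 5 mM β-mercaptoethanol and BSA. Biotinylated target duplex was added for 1 h at 37 °C. Integration products were detected by pNPP phosphatase read-out at A405, and inhibition was taken as the decrease in final absorbance.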

Series [6] is described as follows: Therapeutic index, TC50 for human CEM cells to EC50 for SIV. The series is classed as cell-based, CCRF-CEM.
Series [7] concerns the target Protease (Human immunodeficiency virus 1) (UniProt Q9YQ12). In words: Inhibition of HIV1 protease. The gist of the method: as §1
Series [8] has as its target Structural capsid protein (Human immunodeficiency virus 1) (UniProt Q76129). In words: Binding affinity to HIV1 capsid assessed as assembly rate per minute by ultraviolet spectrophotometry assay. The gist of the method: (§2)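 Turbidity was read at 350 nm every 10 s after a short equilibration delay. Assembly rate (mOD/min) was taken from the initial slope of absorbance versus time.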

For series [9], the system named is Simian immunodeficiency virus. The experiment in a line: Antiviral activity against SIV in human CEM cells assessed as inhibition of virus-induced cytopathogenicity at 10 uM. The series is classed as functional, CCRF-CEM. Details: scale not given: the % may be the effect or the level left.
For series [10], the target named is Structural capsid protein (Human immunodeficiency virus 1) (UniProt Q76129). In words: Binding affinity to HIV1 capsid assessed as assembly rate per minute at 1:1 drug to protein ratio by ultraviolet spectrophotometry assay. In a few lines: as §2
For series [11] the target is unchanged. In words: Binding affinity to HIV1 capsid assessed as assembly rate per minute at 2:1 drug to protein ratio by ultraviolet spectrophotometry assay. In a few lines: as §2
The target is the same in series [12]. The experiment in a line: Binding affinity to HIV1 capsid assessed as assembly rate per minute at 0.5:1 drug to protein ratio by ultraviolet spectrophotometry assay. The gist of the method:
as §2

Series [13] has as its target T1, Peptidyl-prolyl cis-trans isomerase A. The experiment in a line: Inhibition of human cyclophilin A at 6 degC. In a few lines:
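PPIase assay at 6 °C in 50 mM HEPES, 100 mM NaCl, using Suc-AAPF-pNA substrate (3 mM stock in THF with 480 mM LiCl). A390 was recorded for 20 s after about a 6 s mixing delay. Cis–trans rate constants came from nonlinear least-squares fits to an integrated first-order equation, and IC₅₀ was calculated from these.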

The target of series [14] is Protease (Human immunodeficiency virus 1) (UniProt Q9YQ12). The experiment in a line: Inhibition of HIV1 protease assessed as decrease in UV absorbance at 10 uM. The gist of the method:
as §1

The mark [15] stands for this setting: Simian immunodeficiency virus, CCRF-CEM, read-out: EC50.

The source made the active and inactive calls. The calls are words filed in the database; no cut-off is given here. A value given as a limit tells only on which side of the number the result lay.

Chain of Human immunodeficiency virus type 1 integrase (Human immunodeficiency virus 1) (Q7ZJM1 as listed by the source): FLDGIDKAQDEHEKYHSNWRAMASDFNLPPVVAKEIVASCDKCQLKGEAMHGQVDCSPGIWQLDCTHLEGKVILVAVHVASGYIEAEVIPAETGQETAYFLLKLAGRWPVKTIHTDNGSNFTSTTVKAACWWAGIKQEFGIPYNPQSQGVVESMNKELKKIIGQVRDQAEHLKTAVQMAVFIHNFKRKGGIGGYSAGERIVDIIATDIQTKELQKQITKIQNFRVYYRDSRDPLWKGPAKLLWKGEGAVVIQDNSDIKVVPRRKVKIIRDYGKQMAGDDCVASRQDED
Chain of Structural capsid protein (Human immunodeficiency virus 1) (Q76129 as listed by the source): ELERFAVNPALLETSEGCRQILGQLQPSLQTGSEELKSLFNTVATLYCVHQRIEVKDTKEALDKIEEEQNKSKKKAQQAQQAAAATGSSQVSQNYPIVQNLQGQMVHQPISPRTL
T1 sequence (P62937 whole entry): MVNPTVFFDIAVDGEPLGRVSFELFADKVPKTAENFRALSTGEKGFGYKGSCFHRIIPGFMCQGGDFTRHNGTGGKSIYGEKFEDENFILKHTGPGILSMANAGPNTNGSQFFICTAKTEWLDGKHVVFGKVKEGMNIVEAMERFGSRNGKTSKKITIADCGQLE
Chain of Protease (Human immunodeficiency virus 1) (Q9YQ12 as listed by the source): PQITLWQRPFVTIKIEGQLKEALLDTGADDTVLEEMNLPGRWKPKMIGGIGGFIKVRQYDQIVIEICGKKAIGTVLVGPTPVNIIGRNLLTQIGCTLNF

Broadly, the Kd is the constant that tells how readily two partners part at equilibrium. As a reminder, the EC50 is the concentration needed to bring the measured effect to its halfway point. A word on the inhibition: it is how much of the control response was suppressed. Regarding `O=C1OCc2ccc(NC(=S)Nc3cccc(Cl)c3)cc21`, in series [1], the CC50 turned out to be 86 µM. Further, in series [2], the Kd came out at 133 µM. For the same compound, in series [3] (setting [15]), the EC50 was 4.2 µM. Also, in [4], the inhibition is < 5%. The Activity in series [5] is < 20%. The selectivity ratio in [6] was found to be 20. Further, in series [7], the outcome was inactive. In addition, the Activity (milli optical density/minute) in series [8] came out at 49.2.
With `C/C=C/C[C@@H](C)[C@@H](O)[C@H]1C(=O)N[C@@H](CC)C(=O)N(C)CC(=O)N(C)[C@@H](CC(C)C)C(=O)N[C@@H](C(C)C)C(=O)N(C)[C@@H](CC(C)C)C(=O)N[C@@H](C)C(=O)N[C@H](C)C(=O)N(C)[C@@H](CC(C)C)C(=O)N(C)[C@@H](CC(C)C)C(=O)N(C)[C@@H](C(C)C)C(=O)N1C` [CYCLOSPORINE], the EC50 entry in series [3] (ccrf-cem) is “Not Active”. In addition, the Activity in [9] is reported as <10%.
As a reminder, the IC50 is the concentration needed to halve the response being measured. For `Cc1cc(NS(=O)(=O)c2ccc(NC(=S)Nc3ccc(Cl)cc3)cc2)no1`, the CC50 in series [1] was 37.8 µM. The Activity (milli optical density/minute) in [10] worked out at 42; in [11] it was 19.4; in series [12], 52.2; in series [8], 29. For the same compound, in series [2], the Kd was determined as 107 µM. For the same compound, the EC50 in series [3] (setting [15]) stood at 4.1 µM. Further, the selectivity ratio in [6] amounted to 9. This compound registered an IC50 in [13] of 0.69 µM.
With `Cc1cc(NS(=O)(=O)c2ccc(NC(=S)Nc3cccc(Cl)c3)cc2)no1`, in series [1], the CC50 worked out at 91.9 µM. The Activity (milli optical density/minute) in series [10] is 38.4; in series [11], 11.4; in [12] it was 43.2; in series [8], 15.8. Also, the Kd in series [2] was 79.6 µM. For the same compound, in series [3] (setting [15]), the EC50 was determined as 1 µM. Besides, the selectivity ratio in series [6] was 92. For the same compound, it took 0.33 µM to reach half-maximal inhibition in series [13] (IC50).
Consider `Cc1cc(NS(=O)(=O)c2ccc(NC(=S)Nc3ccc(C)c(Cl)c3)cc2)no1`, for which the CC50 in [1] was found to be 74.4 µM. Also, the Kd in series [2] was 55.8 µM. Further, the half-maximal effective concentration (EC50) in [3] (setting [15]) amounted to 0.6 µM. Besides, in series [4], the inhibition is < 5%. In series [6], the selectivity ratio is 127. The compound also displayed an IC50 in [13] of 0.65 µM. The Activity (milli optical density/minute) in [8] was 36.4.
Regarding `Cc1ccc(NC(=S)Nc2ccc3c(c2)C(=O)OC3)cc1Cl`, in series [1], the CC50 turned out to be 18.7 µM. Further, the Kd in series [2] was 96.6 µM. The EC50 in series [3] (setting [15]) turned out to be 4.6 µM. For the same compound, the Activity in series [5] is < 20%. In addition, in series [6], the selectivity ratio was 4. The compound further showed an IC50 in series [13] of 0.59 µM. The result in series [7] was inactive. Besides, the Activity (milli optical density/minute) in series [8] was found to be 19.6.
Take `CC(C)(C)NC(=O)[C@@H]1CN(Cc2cccnc2)CCN1C[C@@H](O)C[C@@H](Cc1ccccc1)C(=O)N[C@H]1c2ccccc2C[C@H]1O`: the inhibition in [14] was > 90%.
In the case of `Cc1ccc(NC(=S)Nc2ccc(C)c([N+](=O)[O-])c2)cc1Cl`, in series [1], the CC50 worked out at 38.8 µM. The Kd in [2] is 88.9 µM. Further, the EC50 in series [3] (setting [15]) worked out at 3.1 µM. Further, the Activity in series [5] is < 20%. In addition, in series [6], the selectivity ratio amounted to 12. The same compound showed an IC50 in series [13] of 0.46 µM. The outcome in series [7] was inactive. The Activity (milli optical density/minute) in series [8] was 60.

Source of the values: ChEMBL document CHEMBL1153444, “Discovery of dual inhibitors targeting both HIV-1 capsid and human cyclophilin A to inhibit the assembly and uncoating of the viral capsid” (Bioorg Med Chem, 2009).
